Source: ChEMBL document CHEMBL5303300, “EUbOPEN Chemogenomics Library - Multiplex” (2023)
“And” between values parts separate entries of the source, which are not always exact repeats. Equal entries are not always repeated.

Key:
HEK-293T = assay: Multiplex assay against HEK293T; format: toxicity, cell-based; conditions: human, number of replicates 2
In short: (§1)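 Live cells were stained at seeding with Hoechst33342, BioTracker Green Microtubule Cytoskeleton Dye, MitoTracker Red and Annexin V Alexa Fluor 680, then imaged on a CQ1 microscope at 37°C and 5% CO2 after compound addition. CellPathfinder machine-learning gating split cells into Hoechst high-intensity objects or normal cells. Normal cells were split into healthy, pyknosed or fragmented nuclei, and pyknosed cells into mitotic or apoptotic. Tubulin, mitochondrial-mass and membrane-permeability phenotypes are per cents of healthy-nucleus cells.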

U2OS = assay: Multiplex assay against U2OS; format: toxicity, cell-based; conditions: human, number of replicates 2; in short: as §1
[1] = 24 h, 1 µM, compound concentration 1 uM
[2] = 24 h, 10 µM, compound concentration 10 uM
[3] = 48 h, 1 µM, compound concentration 1 uM
[4] = 48 h, 10 µM, compound concentration 10 uM
[5] = 12 h, 1 µM, compound concentration 1 uM
[6] = 12 h, 10 µM, compound concentration 10 uM

With `CC1=C(C)C(=O)C(C(C)(C)CC(=O)N(CCCCSC[C@H]2O[C@@H](n3cnc4c(N)ncnc43)[C@H](O)[C@@H]2O)Cc2cccc(-c3ccc(Cl)cc3)c2)=C(C)C1=O` the “Population Mitotic Cells (%)” value (HEK-293T; [1]) was 78% and 74%, the “Population Normal (%)” value (HEK-293T; [1]) was 91% and the “Population Pyknosed Nuclei (%)” value (HEK-293T; [1]) was 4% and 6%. For the same compound, the “Population Tubulin-Different-Phenotype (%)” value (HEK-293T; [1]) was 50%, the “Total Cell Count” value (HEK-293T; [1]) was 1418 and 1263 and the “Population Apoptotic (%)” value (HEK-293T; [2]) was 46% and 64%. The “Population Fragmented Nuclei (%)” value (HEK-293T; [2]) was 3%, the “Population Healthy Nuclei (%)” value (HEK-293T; [2]) was 81% and the “Population Hoechst High Intensity Objects (%)” value (HEK-293T; [2]) was 7% and 9%. The “Population Membrane Permeable-Phenotype (%)” value (HEK-293T; [2]) was 4% and 3%, the “Population Mitochondria Different-Phenotype (%)” value (HEK-293T; [2]) was 62% and 59% and the “Population Mitotic Cells (%)” value (HEK-293T; [2]) was 53% and 35%. For the same compound, the “Population Normal (%)” value (HEK-293T; [2]) was 92% and 90%, the “Population Pyknosed Nuclei (%)” value (HEK-293T; [2]) was 15% and 14% and the “Population Tubulin-Different-Phenotype (%)” value (HEK-293T; [2]) was 88% and 93%. For the same compound, the “Total Cell Count” value (HEK-293T; [2]) was 524 and 473, the “Population Apoptotic (%)” value (HEK-293T; [3]) was 10% and 13% and the “Population Fragmented Nuclei (%)” value (HEK-293T; [3]) was 24% and 15%. For the same compound, the “Population Healthy Nuclei (%)” value (HEK-293T; [3]) was 74% and 81%, the “Population Hoechst High Intensity Objects (%)” value (HEK-293T; [3]) was 10% and 9% and the “Population Membrane Permeable-Phenotype (%)” value (HEK-293T; [3]) was 6% and 5%. For the same compound, the “Population Mitochondria Different-Phenotype (%)” value (HEK-293T; [3]) was 0%, the “Population Mitotic Cells (%)” value (HEK-293T; [3]) was 89% and 86% and the “Population Normal (%)” value (HEK-293T; [3]) was 89% and 90%. The “Population Pyknosed Nuclei (%)” value (HEK-293T; [3]) was 1% and 2%, the “Population Tubulin-Different-Phenotype (%)” value (HEK-293T; [3]) was 25% and 28% and the “Total Cell Count” value (HEK-293T; [3]) was 3744 and 2984. The “Population Apoptotic (%)” value (HEK-293T; [4]) was 55% and 62%, the “Population Fragmented Nuclei (%)” value (HEK-293T; [4]) was 4% and 5% and the “Population Healthy Nuclei (%)” value (HEK-293T; [4]) was 87% and 88%. The “Population Hoechst High Intensity Objects (%)” value (HEK-293T; [4]) was 6% and 10%, the “Population Membrane Permeable-Phenotype (%)” value (HEK-293T; [4]) was 8% and 6% and the “Population Mitochondria Different-Phenotype (%)” value (HEK-293T; [4]) was 47%. For the same compound, the “Population Mitotic Cells (%)” value (HEK-293T; [4]) was 44% and 37%, the “Population Normal (%)” value (HEK-293T; [4]) was 93% and 89% and the “Population Pyknosed Nuclei (%)” value (HEK-293T; [4]) was 7% and 5%. The “Population Tubulin-Different-Phenotype (%)” value (HEK-293T; [4]) was 93% and 92%, the “Total Cell Count” value (HEK-293T; [4]) was 622 and 637 and the “Population Apoptotic (%)” value (U2OS; [5]) was 33% and 50%. The “Population Fragmented Nuclei (%)” value (U2OS; [5]) was 4% and 7%, the “Population Healthy Nuclei (%)” value (U2OS; [5]) was 85% and 72% and the “Population Hoechst High Intensity Objects (%)” value (U2OS; [5]) was 0%. The “Population Membrane Permeable-Phenotype (%)” value (U2OS; [5]) was 5% and 6%, the “Population Mitochondria Different-Phenotype (%)” value (U2OS; [5]) was 4% and 0% and the “Population Mitotic Cells (%)” value (U2OS; [5]) was 66% and 50%. For the same compound, the “Population Normal (%)” value (U2OS; [5]) was 99% and 100%, the “Population Pyknosed Nuclei (%)” value (U2OS; [5]) was 10% and 20% and the “Population Tubulin-Different-Phenotype (%)” value (U2OS; [5]) was 57% and 34%. The “Population Apoptotic (%)” value (U2OS; [6]) was 75% and 58%, the “Population Fragmented Nuclei (%)” value (U2OS; [6]) was 8% and 4% and the “Population Healthy Nuclei (%)” value (U2OS; [6]) was 69% and 79%. For the same compound, the “Population Hoechst High Intensity Objects (%)” value (U2OS; [6]) was 0%, the “Population Membrane Permeable-Phenotype (%)” value (U2OS; [6]) was 16% and 24% and the “Population Mitochondria Different-Phenotype (%)” value (U2OS; [6]) was 40% and 33%. The “Population Mitotic Cells (%)” value (U2OS; [6]) was 25% and 41%, the “Population Normal (%)” value (U2OS; [6]) was 100% and the “Population Pyknosed Nuclei (%)” value (U2OS; [6]) was 22% and 16%. The “Population Tubulin-Different-Phenotype (%)” value (U2OS; [6]) was 96% and 86%, the “Population Apoptotic (%)” value (U2OS; [1]) was 53% and 77% and the “Population Fragmented Nuclei (%)” value (U2OS; [1]) was 2% and 6%. For the same compound, the “Population Healthy Nuclei (%)” value (U2OS; [1]) was 89% and 77%, the “Population Hoechst High Intensity Objects (%)” value (U2OS; [1]) was 0% and the “Population Membrane Permeable-Phenotype (%)” value (U2OS; [1]) was 3% and 4%. For the same compound, the “Population Mitochondria Different-Phenotype (%)” value (U2OS; [1]) was 4% and 6%, the “Population Mitotic Cells (%)” value (U2OS; [1]) was 46% and 22% and the “Population Normal (%)” value (U2OS; [1]) was 99% and 100%. The “Population Pyknosed Nuclei (%)” value (U2OS; [1]) was 7% and 15%, the “Population Tubulin-Different-Phenotype (%)” value (U2OS; [1]) was 66% and 42% and the “Population Apoptotic (%)” value (U2OS; [2]) was 87% and 79%. The “Population Healthy Nuclei (%)” value (U2OS; [2]) was 53% and 70%, the “Population Hoechst High Intensity Objects (%)” value (U2OS; [2]) was 0% and the “Population Membrane Permeable-Phenotype (%)” value (U2OS; [2]) was 50% and 23%. The “Population Mitochondria Different-Phenotype (%)” value (U2OS; [2]) was 42% and 45%, the “Population Mitotic Cells (%)” value (U2OS; [2]) was 12% and 20% and the “Population Normal (%)” value (U2OS; [2]) was 100% and 99%. For the same compound, the “Population Pyknosed Nuclei (%)” value (U2OS; [2]) was 30% and 25%, the “Population Tubulin-Different-Phenotype (%)” value (U2OS; [2]) was 78% and 90% and the “Population Apoptotic (%)” value (U2OS; [3]) was 100% and 39%. The “Population Fragmented Nuclei (%)” value (U2OS; [3]) was 9% and 3%, the “Population Healthy Nuclei (%)” value (U2OS; [3]) was 77% and 89% and the “Population Hoechst High Intensity Objects (%)” value (U2OS; [3]) was 0%. For the same compound, the “Population Membrane Permeable-Phenotype (%)” value (U2OS; [3]) was 4% and 1%, the “Population Mitochondria Different-Phenotype (%)” value (U2OS; [3]) was 7% and 0% and the “Population Normal (%)” value (U2OS; [3]) was 100%. The “Population Pyknosed Nuclei (%)” value (U2OS; [3]) was 12% and 7%, the “Population Tubulin-Different-Phenotype (%)” value (U2OS; [3]) was 56% and 79% and the “Population Apoptotic (%)” value (U2OS; [4]) was 68% and 78%. The “Population Healthy Nuclei (%)” value (U2OS; [4]) was 32% and 66%, the “Population Hoechst High Intensity Objects (%)” value (U2OS; [4]) was 0% and the “Population Membrane Permeable-Phenotype (%)” value (U2OS; [4]) was 66% and 36%. The “Population Mitochondria Different-Phenotype (%)” value (U2OS; [4]) was 58% and 52%, the “Population Mitotic Cells (%)” value (U2OS; [4]) was 31% and 21% and the “Population Normal (%)” value (U2OS; [4]) was 100% and 99%. The “Population Pyknosed Nuclei (%)” value (U2OS; [4]) was 51% and 28% and the “Population Tubulin-Different-Phenotype (%)” value (U2OS; [4]) was 100% and 82%.
